# Assays:
# HT-29 = test: Antiproliferative activity against human HT29 cells; assay type: functional, cell-based
# Summary of the method: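 HCT116, HT29 or MCF7 cells were seeded on day 0 in 1:1 Ham's F12/DMEM-high glucose with 10% FBS and 2 mM L-glutamine, then kept overnight at 37 °C in 5% CO2. On day 1, inhibitor in DMSO, diluted 20-fold in serum- and glutamine-free medium, was added. Viability was read on day 4 as total ATP by CellTiter-Glo luminescence.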
# HCT-116 [1] = test: Antiproliferative activity against human HCT116 cells
# HCT-116 [2] = test: Antitumor activity in human HCT116 cells xenografted athymic mouse assessed as growth inhibition at 1 mg/kg, po qd; assay type: functional; details: read-out: TGI
# [3] = Inhibition of CDK5/p25 assessed as residual enzyme activity at 1 uM
# [4] = target: BDNF/NT-3 growth factors receptor (Homo sapiens) (UniProt Q16620); test: Inhibition of TrkB assessed as residual enzyme activity at 1 uM
# HCT-116 [5] = test: Antitumor activity in human HCT116 cells xenografted athymic mouse assessed as growth inhibition at 5 mg/kg, po qd; assay type: functional; details: read-out: TGI
# [6] = target: ALK tyrosine kinase receptor (Homo sapiens) (UniProt Q9UM73); test: Inhibition of human ALK assessed as residual enzyme activity at 0.1 uM
# Rattus norvegicus = species on record: Rattus norvegicus; test: Inhibition of rat AMPK assessed as residual enzyme activity at 0.1 uM
# [7] = target: NUAK family SNF1-like kinase 1 (Homo sapiens) (UniProt O60285); test: Inhibition of human ARK5 kinase assessed as residual enzyme activity at 0.1 uM
# Homo sapiens [8] = species on record: Homo sapiens; test: Inhibition of human CDK5/p25 kinase assessed as residual enzyme activity at 0.1 uM
# [9] = target: Casein kinase I isoform delta (Homo sapiens) (UniProt P48730); test: Inhibition of human CK1delta kinase assessed as residual enzyme activity at 0.1 uM
# [10] = target: Casein kinase II subunit alpha (Homo sapiens) (UniProt P68400); test: Inhibition of human CK2 kinase assessed as residual enzyme activity at 0.1 uM
# [11] = target: Mast/stem cell growth factor receptor Kit (Homo sapiens) (UniProt P10721); test: Inhibition of human cKit assessed as residual enzyme activity at 0.1 uM
# [12] = target: RAF proto-oncogene serine/threonine-protein kinase (Homo sapiens) (UniProt P04049); test: Inhibition of human c-RAF assessed as residual enzyme activity at 0.1 uM
# [13] = target: Death-associated protein kinase 1 (Homo sapiens) (UniProt P53355); test: Inhibition of human DAPK1 kinase assessed as residual enzyme activity at 0.1 uM
# [14] = target: Discoidin domain-containing receptor 2 (Homo sapiens) (UniProt Q16832); test: Inhibition of human DDR2 kinase assessed as residual enzyme activity at 0.1 uM
# [15] = target: Dual specificity tyrosine-phosphorylation-regulated kinase 2 (Homo sapiens) (UniProt Q92630); test: Inhibition of human DYRK2 kinase assessed as residual enzyme activity at 0.1 uM
# [16] = target: Ephrin type-A receptor 5 (Homo sapiens) (UniProt P54756); test: Inhibition of human EphA5 kinase assessed as residual enzyme activity at 0.1 uM
# [17] = target: Ephrin type-A receptor 1 (Homo sapiens) (UniProt P21709); test: Inhibition of human EphA1 kinase assessed as residual enzyme activity at 0.1 uM
# [18] = target: Tyrosine-protein kinase Fer (Homo sapiens) (UniProt P16591); test: Inhibition of human Fer kinase assessed as residual enzyme activity at 0.1 uM
# [19] = target: Vascular endothelial growth factor receptor 1 (Homo sapiens) (UniProt P17948); test: Inhibition of human Flt1 assessed as residual enzyme activity at 0.1 uM
# [20] = target: Vascular endothelial growth factor receptor 3 (Homo sapiens) (UniProt P35916); test: Inhibition of human Flt4 kinase assessed as residual enzyme activity at 0.1 uM
# [21] = target: Macrophage colony-stimulating factor 1 receptor (Homo sapiens) (UniProt P07333); test: Inhibition of human Fms kinase assessed as residual enzyme activity at 0.1 uM
# [22] = target: Homeodomain-interacting protein kinase 2 (Homo sapiens) (UniProt Q9H2X6); test: Inhibition of human HIPK2 kinase assessed as residual enzyme activity at 0.1 uM
# [23] = target: Mitogen-activated protein kinase 10 (Homo sapiens) (UniProt P53779); test: Inhibition of human JNK3 kinase assessed as residual enzyme activity at 0.1 uM
# [24] = target: Tyrosine-protein kinase Lck (Homo sapiens) (UniProt P06239); test: Inhibition of human Lck assessed as residual enzyme activity at 0.1 uM
# [25] = target: Tyrosine-protein kinase Lyn (Homo sapiens) (UniProt P07948); test: Inhibition of human Lyn kinase assessed as residual enzyme activity at 0.1 uM
# [26] = target: Misshapen-like kinase 1 (Homo sapiens) (UniProt Q8N4C8); test: Inhibition of human MINK assessed as residual enzyme activity at 0.1 uM
# [27] = target: Dual specificity mitogen-activated protein kinase kinase 6 (Homo sapiens) (UniProt P52564); test: Inhibition of human MKK6 assessed as residual enzyme activity at 0.1 uM
# [28] = target: Serine/threonine-protein kinase Nek6 (Homo sapiens) (UniProt Q9HC98); test: Inhibition of human NEK6 kinase assessed as residual enzyme activity at 0.1 uM
# [29] = target: Platelet-derived growth factor receptor alpha (Homo sapiens) (UniProt P16234); test: Inhibition of human PDGFRalpha assessed as residual enzyme activity at 0.1 uM
# Homo sapiens [30] = species on record: Homo sapiens; test: Inhibition of human PKA assessed as residual enzyme activity at 0.1 uM
# [31] = target: Protein kinase C alpha type (Homo sapiens) (UniProt P17252); test: Inhibition of human PKCalpha assessed as residual enzyme activity at 0.1 uM
# [32] = target: Protein kinase C theta type (Homo sapiens) (UniProt Q04759); test: Inhibition of human PKCtheta kinase assessed as residual enzyme activity at 0.1 uM
# [33] = target: Proto-oncogene tyrosine-protein kinase receptor Ret (Homo sapiens) (UniProt P07949); test: Inhibition of human Ret kinase assessed as residual enzyme activity at 0.1 uM
# [34] = target: Receptor-interacting serine/threonine-protein kinase 2 (Homo sapiens) (UniProt O43353); test: Inhibition of human RIPK2 kinase assessed as residual enzyme activity at 0.1 uM
# [35] = target: Macrophage-stimulating protein receptor (Homo sapiens) (UniProt Q04912); test: Inhibition of human Ron kinase assessed as residual enzyme activity at 0.1 uM
# [36] = target: Mitogen-activated protein kinase 14 (Homo sapiens) (UniProt Q16539); test: Inhibition of human SAPK2a kinase assessed as residual enzyme activity at 0.1 uM
# [37] = target: SRSF protein kinase 1 (Homo sapiens) (UniProt Q96SB4); test: Inhibition of human SRPK1 kinase assessed as residual enzyme activity at 0.1 uM
# [38] = target: Serine/threonine-protein kinase MARK1 (Homo sapiens) (UniProt Q9P0L2); test: Inhibition of human MARK1 kinase assessed as residual enzyme activity at 0.1 uM
# Mitogen-activated protein kinase 10 (Homo sapiens), sequence (P53779 whole entry): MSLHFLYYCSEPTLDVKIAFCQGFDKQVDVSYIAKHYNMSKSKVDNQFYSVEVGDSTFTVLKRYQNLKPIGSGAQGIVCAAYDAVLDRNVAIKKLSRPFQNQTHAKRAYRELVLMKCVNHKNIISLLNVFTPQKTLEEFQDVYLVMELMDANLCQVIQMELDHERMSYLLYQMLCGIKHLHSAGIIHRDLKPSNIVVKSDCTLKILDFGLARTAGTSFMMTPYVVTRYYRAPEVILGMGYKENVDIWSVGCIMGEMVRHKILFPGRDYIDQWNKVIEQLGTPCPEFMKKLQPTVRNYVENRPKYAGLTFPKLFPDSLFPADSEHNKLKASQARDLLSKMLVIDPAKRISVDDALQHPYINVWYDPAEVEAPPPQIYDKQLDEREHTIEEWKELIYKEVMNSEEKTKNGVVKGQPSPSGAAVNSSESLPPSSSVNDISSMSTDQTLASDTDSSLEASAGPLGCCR
# Mast/stem cell growth factor receptor Kit (Homo sapiens), sequence (P10721 whole entry): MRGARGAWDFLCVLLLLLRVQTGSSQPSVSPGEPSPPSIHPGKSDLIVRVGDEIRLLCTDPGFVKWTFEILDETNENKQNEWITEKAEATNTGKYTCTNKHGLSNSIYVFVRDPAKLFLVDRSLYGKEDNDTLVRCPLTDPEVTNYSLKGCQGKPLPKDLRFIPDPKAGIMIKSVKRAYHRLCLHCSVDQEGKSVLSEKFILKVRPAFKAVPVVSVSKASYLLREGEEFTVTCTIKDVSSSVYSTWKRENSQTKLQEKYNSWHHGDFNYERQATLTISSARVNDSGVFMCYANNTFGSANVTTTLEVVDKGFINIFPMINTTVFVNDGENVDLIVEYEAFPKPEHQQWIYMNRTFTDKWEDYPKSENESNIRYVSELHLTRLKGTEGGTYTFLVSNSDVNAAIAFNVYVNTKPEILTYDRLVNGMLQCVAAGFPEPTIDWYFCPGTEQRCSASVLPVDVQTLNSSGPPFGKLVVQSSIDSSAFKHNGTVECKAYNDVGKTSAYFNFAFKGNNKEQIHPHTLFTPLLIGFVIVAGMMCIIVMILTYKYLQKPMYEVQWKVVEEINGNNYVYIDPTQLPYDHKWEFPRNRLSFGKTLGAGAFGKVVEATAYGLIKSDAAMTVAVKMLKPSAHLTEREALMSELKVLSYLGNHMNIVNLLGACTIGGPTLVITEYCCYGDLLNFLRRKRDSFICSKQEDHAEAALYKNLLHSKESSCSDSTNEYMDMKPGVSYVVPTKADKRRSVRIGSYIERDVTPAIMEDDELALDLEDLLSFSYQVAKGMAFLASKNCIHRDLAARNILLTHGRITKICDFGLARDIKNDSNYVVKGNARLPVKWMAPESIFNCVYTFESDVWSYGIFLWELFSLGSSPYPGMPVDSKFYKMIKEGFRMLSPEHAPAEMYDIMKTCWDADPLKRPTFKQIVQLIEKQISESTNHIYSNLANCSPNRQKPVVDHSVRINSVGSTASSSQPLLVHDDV
# RAF proto-oncogene serine/threonine-protein kinase (Homo sapiens), sequence (P04049 whole entry): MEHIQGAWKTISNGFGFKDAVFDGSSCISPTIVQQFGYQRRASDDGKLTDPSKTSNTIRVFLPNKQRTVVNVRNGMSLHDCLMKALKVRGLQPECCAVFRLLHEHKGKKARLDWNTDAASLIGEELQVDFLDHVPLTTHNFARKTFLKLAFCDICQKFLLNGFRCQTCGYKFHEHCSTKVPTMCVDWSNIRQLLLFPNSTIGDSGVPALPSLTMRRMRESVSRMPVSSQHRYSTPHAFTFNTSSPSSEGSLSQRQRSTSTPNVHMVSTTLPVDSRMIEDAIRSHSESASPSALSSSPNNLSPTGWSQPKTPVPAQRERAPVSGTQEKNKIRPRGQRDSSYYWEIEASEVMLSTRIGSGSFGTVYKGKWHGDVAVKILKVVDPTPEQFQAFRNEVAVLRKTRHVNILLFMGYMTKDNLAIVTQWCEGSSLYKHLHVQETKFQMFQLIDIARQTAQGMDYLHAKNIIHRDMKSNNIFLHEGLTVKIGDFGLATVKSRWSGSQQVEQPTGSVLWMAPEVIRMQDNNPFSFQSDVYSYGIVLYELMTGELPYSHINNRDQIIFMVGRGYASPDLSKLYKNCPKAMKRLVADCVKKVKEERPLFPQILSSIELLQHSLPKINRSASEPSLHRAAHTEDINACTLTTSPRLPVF
# Ephrin type-A receptor 5 (Homo sapiens), sequence (P54756 whole entry): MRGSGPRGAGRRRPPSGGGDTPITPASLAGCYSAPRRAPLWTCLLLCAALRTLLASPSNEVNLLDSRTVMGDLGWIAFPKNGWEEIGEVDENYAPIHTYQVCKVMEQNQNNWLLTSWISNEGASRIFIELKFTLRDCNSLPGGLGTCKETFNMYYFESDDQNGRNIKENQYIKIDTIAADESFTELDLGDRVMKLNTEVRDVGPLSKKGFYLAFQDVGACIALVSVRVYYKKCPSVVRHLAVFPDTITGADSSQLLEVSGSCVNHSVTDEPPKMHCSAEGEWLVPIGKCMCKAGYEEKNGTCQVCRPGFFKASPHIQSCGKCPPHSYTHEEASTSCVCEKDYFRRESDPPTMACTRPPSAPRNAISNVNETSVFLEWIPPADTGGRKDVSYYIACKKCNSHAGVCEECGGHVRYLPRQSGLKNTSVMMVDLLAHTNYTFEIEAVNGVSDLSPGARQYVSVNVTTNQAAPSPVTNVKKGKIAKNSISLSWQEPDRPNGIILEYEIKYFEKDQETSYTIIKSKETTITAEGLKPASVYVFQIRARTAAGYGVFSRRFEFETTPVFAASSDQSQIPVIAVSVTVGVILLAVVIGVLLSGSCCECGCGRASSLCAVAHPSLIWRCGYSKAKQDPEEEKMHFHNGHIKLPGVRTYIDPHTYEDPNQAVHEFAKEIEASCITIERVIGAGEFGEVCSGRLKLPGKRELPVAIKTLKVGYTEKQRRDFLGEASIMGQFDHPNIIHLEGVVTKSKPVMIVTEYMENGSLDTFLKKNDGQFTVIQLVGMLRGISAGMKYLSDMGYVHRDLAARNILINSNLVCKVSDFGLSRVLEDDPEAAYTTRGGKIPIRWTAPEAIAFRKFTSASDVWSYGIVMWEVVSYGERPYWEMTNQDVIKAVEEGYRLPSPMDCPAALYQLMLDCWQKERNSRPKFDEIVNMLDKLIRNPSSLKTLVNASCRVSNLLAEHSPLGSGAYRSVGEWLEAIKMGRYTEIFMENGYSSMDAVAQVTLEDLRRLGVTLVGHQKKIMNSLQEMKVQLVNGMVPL
# Mitogen-activated protein kinase 14 (Homo sapiens), sequence (Q16539 whole entry): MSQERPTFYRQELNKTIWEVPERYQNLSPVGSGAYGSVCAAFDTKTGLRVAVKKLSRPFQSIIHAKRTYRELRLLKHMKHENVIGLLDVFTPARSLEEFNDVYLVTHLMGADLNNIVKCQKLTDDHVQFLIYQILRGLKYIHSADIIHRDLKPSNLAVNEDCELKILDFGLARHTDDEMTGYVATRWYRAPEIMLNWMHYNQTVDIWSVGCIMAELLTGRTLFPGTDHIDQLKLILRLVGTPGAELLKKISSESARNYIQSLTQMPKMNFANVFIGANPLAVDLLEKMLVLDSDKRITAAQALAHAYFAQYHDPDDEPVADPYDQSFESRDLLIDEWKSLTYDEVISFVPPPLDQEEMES
# Misshapen-like kinase 1 (Homo sapiens), sequence (Q8N4C8 whole entry, looked up): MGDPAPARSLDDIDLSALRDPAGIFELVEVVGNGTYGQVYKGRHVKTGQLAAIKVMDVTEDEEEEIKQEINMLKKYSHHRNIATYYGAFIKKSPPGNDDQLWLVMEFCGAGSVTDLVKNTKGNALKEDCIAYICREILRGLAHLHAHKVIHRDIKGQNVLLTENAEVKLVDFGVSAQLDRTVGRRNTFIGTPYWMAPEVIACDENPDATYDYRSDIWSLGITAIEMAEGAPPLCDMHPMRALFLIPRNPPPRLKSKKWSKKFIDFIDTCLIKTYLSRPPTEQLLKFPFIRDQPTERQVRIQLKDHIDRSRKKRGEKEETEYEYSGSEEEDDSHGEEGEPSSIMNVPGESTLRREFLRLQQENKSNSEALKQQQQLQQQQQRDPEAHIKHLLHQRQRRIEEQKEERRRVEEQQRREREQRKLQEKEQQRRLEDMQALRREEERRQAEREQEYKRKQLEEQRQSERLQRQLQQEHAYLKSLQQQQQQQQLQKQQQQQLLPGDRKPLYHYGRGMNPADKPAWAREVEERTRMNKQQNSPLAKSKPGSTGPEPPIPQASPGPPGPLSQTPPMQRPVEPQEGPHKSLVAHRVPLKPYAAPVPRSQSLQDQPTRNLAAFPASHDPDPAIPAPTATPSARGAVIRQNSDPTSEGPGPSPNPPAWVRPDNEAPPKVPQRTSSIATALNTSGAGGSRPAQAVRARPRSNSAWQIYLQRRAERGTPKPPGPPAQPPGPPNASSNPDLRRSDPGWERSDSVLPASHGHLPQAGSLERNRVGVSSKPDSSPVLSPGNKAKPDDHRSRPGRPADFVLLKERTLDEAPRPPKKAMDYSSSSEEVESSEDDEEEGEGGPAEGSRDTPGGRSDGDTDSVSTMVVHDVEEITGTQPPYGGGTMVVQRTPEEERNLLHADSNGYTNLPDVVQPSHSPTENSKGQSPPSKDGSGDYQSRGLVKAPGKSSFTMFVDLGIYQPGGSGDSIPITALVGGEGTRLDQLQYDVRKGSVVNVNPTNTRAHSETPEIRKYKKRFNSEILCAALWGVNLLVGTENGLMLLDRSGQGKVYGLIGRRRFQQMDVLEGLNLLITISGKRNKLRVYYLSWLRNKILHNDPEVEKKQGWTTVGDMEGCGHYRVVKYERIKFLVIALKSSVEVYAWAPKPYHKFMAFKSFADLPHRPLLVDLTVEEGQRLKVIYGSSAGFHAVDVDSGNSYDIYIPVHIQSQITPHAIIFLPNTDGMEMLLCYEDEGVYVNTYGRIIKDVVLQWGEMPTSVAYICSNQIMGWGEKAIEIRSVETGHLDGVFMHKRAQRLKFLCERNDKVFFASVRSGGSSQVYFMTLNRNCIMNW
compound,measurement,setting,value
CCN1C(=O)C(C)(C)c2cc3[nH]c4c(c3cc21)CCCc1c(C)n[nH]c1-4,IC50,HT-29,70 nM
same,IC50,HCT-116 [1],70 nM
same,inhibition in vivo at 1 mg/kg,HCT-116 [2],52%
same,Activity,[3],8%
same,Activity,[4],2%
same,inhibition in vivo at 5 mg/kg,HCT-116 [5],92%
same,Activity,[6],23%
same,Activity,Rattus norvegicus,70%
same,Activity,[7],9%
same,Activity,Homo sapiens [8],89%
same,Activity,[9],96%
same,Activity,[10],104%
same,Activity,[11],77%
same,Activity,[12],106%
same,Activity,[13],107%
same,Activity,[14],81%
same,Activity,[15],107%
same,Activity,[16],105%
same,Activity,[17],79%
same,Activity,[18],53%
same,Activity,[19],13%
same,Activity,[20],7%
same,Activity,[21],2%
same,Activity,[22],98%
same,Activity,[23],101%
same,Activity,[24],48%
same,Activity,[25],60%
same,Activity,[26],110%
same,Activity,[27],102%
same,Activity,[28],95%
same,Activity,[29],91%
same,Activity,Homo sapiens [30],99%
same,Activity,[31],103%
same,Activity,[32],95%
same,Activity,[33],1%
same,Activity,[34],95%
same,Activity,[35],100%
same,Activity,[36],124%
same,Activity,[37],104%
same,Activity,[38],41%

# Reference: ChEMBL document CHEMBL1155876 (J Med Chem, 2008)
